Experimental data from ChEMBL document CHEMBL4145682, “An Affinity-Based Probe for the Human Adenosine A2A Receptor” (J Med Chem, 2018).
Calls of active or inactive are those of the source. The calls are words filed in the database; no cut-off is given here.

Legend:
Adenosine receptor A2a [1] = biological target: T1, Adenosine receptor A2a (Homo sapiens, UniProt P29274); assay: Potency shift, difference in pKi for displacement of [3H]ZM241385 human A2AR (1 to 316 residues) expressed in Pichia pastoris SMD1168 cell membranes incubated for 0.5 hrs to pKi for displacement of [3H]ZM241385 human A2AR (1 to 316 residues) expressed in Pichia pastoris SMD1168 cell membranes incubated for 3 hrs
T1 sequence (P29274 whole entry, the tested form may be a part): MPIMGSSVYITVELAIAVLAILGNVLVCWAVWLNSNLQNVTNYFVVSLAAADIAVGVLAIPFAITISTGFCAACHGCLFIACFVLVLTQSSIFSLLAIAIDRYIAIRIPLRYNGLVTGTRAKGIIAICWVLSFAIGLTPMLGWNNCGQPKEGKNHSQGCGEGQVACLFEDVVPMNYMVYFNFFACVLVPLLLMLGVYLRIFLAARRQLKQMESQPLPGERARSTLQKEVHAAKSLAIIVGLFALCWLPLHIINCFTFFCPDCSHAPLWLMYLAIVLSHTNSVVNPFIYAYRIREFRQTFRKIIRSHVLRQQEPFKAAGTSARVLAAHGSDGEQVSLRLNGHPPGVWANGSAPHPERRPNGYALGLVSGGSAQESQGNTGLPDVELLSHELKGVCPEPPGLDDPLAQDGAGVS

Adenosine receptor A2a [2] = biological target: T1, Adenosine receptor A2a; assay: Displacement of [3H]ZM241385 human A2AR (1 to 316 residues) expressed in Pichia pastoris SMD1168 cell membranes
Adenosine receptor A2a [3] = biological target: T1, Adenosine receptor A2a; assay: Displacement of [3H]ZM241385 human A2AR […] expressed in […] cell membranes incubated for 0.5 hrs
In short: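 HEK293 cell membranes stably expressing hA2AR, 10 μg protein per tube. Buffer 25 mM Tris-HCl pH 7.4, 5 mM MgCl2, 0.1% CHAPS. [3H]ZM241385 displaced by increasing compound concentrations at 25°C for 0.5 h (standard) or 3 h. Nonspecific binding defined with 100 µM NECA. Stopped by GF/B filtration and scintillation counting. Apparent pKi, means ± SEM of three experiments in duplicate. Shift = pKi(3h) − pKi(0.5h).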

Adenosine receptor A2a [4] = biological target: T1, Adenosine receptor A2a; assay: Covalent binding to human A2AR (1 to 316 residues) expressed in Pichia pastoris SMD1168 cell membranes assessed as radioligand binding level pre-incubated at 1.5 to 5 nM followed by compound wash out before [3H]ZM241385 addition (reference value: 65 +/- 2%)
Homo sapiens = species on record: Homo sapiens; assay: Selectivity for human A2AR (1 to 316 residues) expressed in Pichia pastoris SMD1168 cell membranes over human A3AR
Adenosine receptor A2a [5] = biological target: T1, Adenosine receptor A2a; assay: Photoaffinity labelling of purified human A2AR (1 to 316 residues) by SDS-PAGE analaysis pretreated with 10 uM ZM241385 followed by compound addition at 1 uM by competitive labeling assay
In short: (§1)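 Purified hA2AR (0.1 mg/mL) was preincubated 1 h on ice with 10 μM competitor or 1% DMSO. Then labeled with 1 μM probe for 0.5 h on ice. CuAAC with Cy3-azide followed, then SDS-PAGE in-gel fluorescence normalized to anti-His immunoblot. Three experiments; Student's t-test.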

Adenosine receptor A2a [6] = biological target: T1, Adenosine receptor A2a; assay: Photoaffinity labelling of purified human A2AR (1 to 316 residues) by Western blot analysis
In short: (§2)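 His-tagged hA2AR (residues 1–316) from Pichia pastoris was purified by HisTrap, diluted to 0.1 mg/mL in 25 mM HEPES pH 7.5, 100 mM NaCl, 10 μM LMNG. Incubated with probe at a range of concentrations or 1% DMSO for 1 h on ice. CuAAC click on ice, 1 h: 5.6 mM CuSO4, 33 mM ascorbate, 1.1 mM THPTA, 4.4 μM Cy3-azide. Read-out: SDS-PAGE in-gel fluorescence of the ~47 kDa band, normalized to anti-His immunoblot. pEC50 fitted; three experiments.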

Adenosine receptor A2a [7] = biological target: T1, Adenosine receptor A2a; assay: Photoaffinity labelling of purified human A2AR (1 to 316 residues) by SDS-PAGE analaysis pretreated with 10 uM LUF7445 followed by compound addition at 1 uM by competitive labeling assay; in short: as §1
Adenosine receptor A2a [8] = biological target: T1, Adenosine receptor A2a; assay: Photoaffinity labelling of purified human A2AR (1 to 316 residues) by SDS-PAGE analaysis; in short: as §2
Adenosine receptor A2a [9] = biological target: T1, Adenosine receptor A2a; assay: Photoaffinity labelling of N-terminal FLAG-tagged and C-terminal His-tagged human adenosine A2A receptor expressed in HEK293 cell membranes at 1 uM incubated for 1 hr by SDS PAGE and Western blot analysis based affinity-based protein labeling assay
In short: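 Membranes (1 mg/mL in 50 mM Tris-HCl pH 7.4) came from HEK293 transiently transfected 48 h with FLAG-hA2AR-His. Incubated with probe (0.1–3 μM) or 1% DMSO for 1 h at room temperature. Click at room temperature for 1 h, with CuSO4 added last: 4.4 μM Cy3-azide, 33 mM ascorbate, 1.1 mM THPTA, 5.6 mM CuSO4. Denatured 30 min at 37°C. Read-out: in-gel fluorescence, with anti-FLAG Western blot (~50 kDa).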

Row | Compound | fold change (FC) (Adenosine receptor A2a [1]) | inhibition (Adenosine receptor A2a [2]) | Ki (Adenosine receptor A2a [3]) [nM] | inhibition (Adenosine receptor A2a [3]) | Activity (Adenosine receptor A2a [4]) [%] | Selectivity ratio (Homo sapiens) | Activity (Adenosine receptor A2a [5]) | Activity (Adenosine receptor A2a [6]) | Activity (Adenosine receptor A2a [7]) | Activity (Adenosine receptor A2a [8]) | EC50 (Adenosine receptor A2a [8]) [nM] | Activity (Adenosine receptor A2a [9])
1 | Nc1nc(NCCCCNC(=O)c2ccc(S(=O)(=O)F)cc2)nc2nc(-c3ccco3)nn12 | 0.85 | Dose-dependent effect | 6.31 | Dose-dependent effect | – | – | – | – | – | – | – | –
2 | Nc1nc(NCCCNC(=O)c2ccc(S(=O)(=O)F)cc2)nc2nc(-c3ccco3)nn12 | 0.72 | – | 5.37 | – | – | – | – | – | – | – | – | –
3 | C#CCN(CCCCCNc1nc(N)n2nc(-c3ccco3)nc2n1)C(=O)c1ccc(S(=O)(=O)F)cc1 | 0.41 | Dose-dependent effect | 3.89 | – | 43 | < 10 | inactive | Active | inactive | Dose-dependent effect | 794 | Active
4 | Nc1nc(NCCCCCNC(=O)c2ccc(S(=O)(=O)F)cc2)nc2nc(-c3ccco3)nn12 | 0.65 | Dose-dependent effect | 2.75 | Dose-dependent effect | – | – | – | – | – | – | – | –
